These results are taken from ChEMBL document CHEMBL3792273, “Synthesis and pharmacological evaluation of mono-arylimidamides as antileishmanial agents” (Bioorg Med Chem Lett, 2016).

A word on the pIC50: it is the IC50 on a negative log10 scale, so that one unit is a factor of ten.

The nature of data set [1]: Selectivity index, ratio of IC50 for cytotoxic activity against mouse J774 cells to IC50 for antileishmanial activity against Leishmania amazonensis amastigotes. Format: toxicity, cell-based. Particulars: read-out: Ratio IC50.
The nature of data set [2]: Selectivity index, ratio of IC50 for cytotoxic activity against mouse J774 cells to IC50 for antileishmanial activity against Leishmania donovani. It counts as toxicity, cell-based. Particulars: read-out: Ratio IC50.
Another data set concerns Mus musculus. Briefly: Toxicity in BALB/c mouse assessed as drug tolerance at 30 mg/kg/day, ip for 5 days. It counts as organism-based. Particulars: in vivo, 120 h. In a few lines: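 Compound was dissolved in water and injected i.p. into healthy, uninfected BALB/c mice at 30 mg/kg/day once daily for 5 consecutive days to assess in vivo tolerability.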
A short description of data set [3]: Drug level in BALB/c mouse liver at 40 mg/kg, po administered as single dose after 1 hr. It counts as ADME, organism-based. The conditions noted are these: read-out: Drug uptake. In short, it runs like this: (§1)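 Mice received a single oral dose of 100 μmol/kg (40 mg/kg). Compound levels in plasma, liver, spleen and kidney were measured at 1, 2 and 24 h post-dose and reported as concentrations. Values are means ± standard errors of triplicate determinations.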

Data set [4] can be described thus: Drug level in BALB/c mouse spleen at 40 mg/kg, po administered as single dose after 1 hr. Format: ADME, organism-based. The conditions noted are these: read-out: Drug uptake. In short, it runs like this: as §1
The nature of data set [5]: Drug level in BALB/c mouse plasma at 40 mg/kg, po administered as single dose after 1 hr. Format: ADME, organism-based. In short, it runs like this:
as §1

Data set [6] in a line: Drug level in BALB/c mouse plasma at 40 mg/kg, po administered as single dose after 24 hrs. Format: ADME, organism-based. In a few lines:
as §1

Data set [7] is described as follows: Drug level in BALB/c mouse spleen at 40 mg/kg, po administered as single dose after 24 hrs. Particulars: read-out: Drug uptake. It counts as ADME, organism-based. In short, it runs like this: as §1
Data set [8] can be described thus: Drug level in BALB/c mouse liver at 40 mg/kg, po administered as single dose after 24 hrs. It counts as ADME, organism-based. Particulars: read-out: Drug uptake. In short, it runs like this: as §1
In data set [9] the test system is Leishmania amazonensis. Briefly: Antileishmanial activity against beta-lactamase expressing Leishmania amazonensis amastigotes overnight infected in CD1 mouse macrophages incubated for 72 hrs by nitrocefin dye based assay in presence of posaconazole. It counts as functional, organism-based.
Data set [10] deals with Leishmania amazonensis. Briefly: Antileishmanial activity against Leishmania amazonensis infected in mouse peritoneal macrophages after 72 hrs using 2 hrs parasite exposed mouse peritoneal macrophages.

Structures are written as SMILES. pIC50: −log10 of the molar value.

Take `CC(C)Oc1cc(NC(=N)c2ccccn2)ccc1-c1ccc(-c2ccccc2)s1`: the selectivity ratio in [1] amounted to 3; in [2] it was 3.1.

Regarding `CC(C)Oc1cc(NC(=N)c2ccccn2)ccc1-c1ccc(-c2ccccc2)o1.CS(=O)(=O)O`, the selectivity ratio in data set [1] and in data set [2] was ≥ 25 each time. Moreover, the Activity entry in the data set with Mus musculus is “Non-toxic”. Further, the concentration at 1 h in data set [3] stood at 12600 nM; in data set [4] it was 4700 nM; in data set [5], 1900 nM. The concentration at 24 h in data set [6] was 140 nM; in data set [7], 600 nM; in data set [8], 600 nM. In the data set with Leishmania amazonensis [9], the pIC50 was 7.26.

In turn, `CC[C@@H]([C@H](C)O)n1ncn(-c2ccc(N3CCN(c4ccc(OC[C@@H]5CO[C@@](Cn6cncn6)(c6ccc(F)cc6F)C5)cc4)CC3)cc2)c1=O` [POSACONAZOLE] had a negative logarithm of the IC50 (pIC50) with Leishmania amazonensis [10] of 5.80.

As to `CC(C)Oc1cc(NC(=N)c2ccccn2)ccc1-c1ccc(-c2ccco2)o1.Cl`, the selectivity ratio in data set [1] and in [2] was ≥ 25 in each case. In addition, the Activity entry in the data set on Mus musculus was “Non-toxic”.

As to `COc1ccc(-n2cc(-c3ccc(NC(=N)c4ccccn4)cc3OC(C)C)nn2)cc1`, the selectivity ratio in data set [1] amounted to 5.5; in data set [2] it was 10.

Regarding `CC(C)Oc1cc(NC(=N)c2ncccn2)ccc1-c1ccc(-c2ccccc2)o1`, the selectivity ratio in [1] is 18; in [2], 27.

For the compound `CS(=O)(=O)O.N=C(Nc1ccc(-c2ccc(-c3ccccc3)o2)c(OC2CCCC2)c1)c1ccccn1`, the selectivity ratio in data set [1] and in data set [2] was ≥ 25 throughout. Moreover, the Activity result in the data set on Mus musculus is given as “Non-toxic”.

`CC(C)Oc1cc(NC(=N)c2ccccn2)ccc1-c1cnc(-c2ccccc2)o1`: the selectivity ratio in data set [1] amounted to 41; in data set [2] it was 24.
